Laboratory results from ChEMBL document CHEMBL2385037, “Bioactive dimeric carbazole alkaloids from Murraya koenigii” (J Nat Prod, 2013).

Columns and labels:
[1] = tested on: DNA; experiment: Displacement of ethidium bromide from calf thymus DNA assessed as decrease in fluorescence intensity by spectrophotometric analysis; type: nucleic-acid assay; conditions: Bos taurus
Procedure, shortened: (§1)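 Ethidium bromide displacement: emission of EB bound to CT-DNA (5 μM) is followed while compound is added over 0−50 μM. The Stern–Volmer Kq is the slope of I0/I versus [Q]. Kapp comes from KEB[EB] = Kapp[compound], taking the compound concentration at 50% loss of EB fluorescence, with KEB = 1.0 × 10^7 M−1 and [EB] = 5 μM.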

[2] = molecular target: T1, Albumin (Bos taurus, UniProt P02769); experiment: Binding affinity to bovine serum albumin assessed as decrease in fluorescence intensity by Scatchard plot analysis; type: ADME; conditions: cattle, isolated protein
Procedure, shortened: (§2)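 Intrinsic fluorescence quenching: emission spectra of BSA (2 μM) are recorded with compound added over 0−2.5 μM. The quenching data are analysed by Stern–Volmer and Scatchard plots to give the quenching constant Kq, the binding constant and the number of binding sites n.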

[3] = tested on: DNA; experiment: Binding affinity to calf thymus DNA by absorption titration; type: nucleic-acid assay; conditions: Bos taurus
Procedure, shortened: (§3)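 CT-DNA absorption titration: compound held at 50 μM while CT-DNA is raised over 0−25 μM, and electronic absorption spectra are recorded. The intrinsic binding constant Kb is fitted from [DNA]/(εa − εf) versus [DNA], with DNA counted in base pairs. εa = Aobs/[compound]; εf and εb are the free and fully bound extinction coefficients.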

[4] = tested on: Radical scavenging activity; experiment: Antioxidant activity assessed as DPPH free radical scavenging activity by spectrophotometric analysis; type: functional
[5] = molecular target: T1, Albumin; experiment: Binding affinity to bovine serum albumin assessed as decrease in fluorescence intensity by Stern-Volmer plot analysis; type: ADME; conditions: cattle, isolated protein; procedure, shortened: as §2
[6] = molecular target: T1, Albumin; experiment: Binding affinity to bovine serum albumin assessed decrease in fluorescence at 1 to 2.5 uM at 15 nm wavelength by fluorescence spectrophotometric analysis; type: ADME; conditions: cattle, isolated protein
Procedure, shortened: (§4)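 Synchronous fluorescence: BSA (2 μM) is titrated with compound over 0−2.5 μM. Spectra are recorded at wavelength differences Δλ = 15 nm and Δλ = 60 nm.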

[7] = Antioxidant activity assessed as hydroxyl radical scavenging activity after 15 mins by spectrophotometric analysis; type: functional
[8] = tested on: DNA; experiment: Binding affinity to calf thymus DNA assessed as change in hypochromicity at 50 uM by UV-vis titration relative to control; type: nucleic-acid assay; conditions: Bos taurus; procedure, shortened: as §3
[9] = molecular target: T1, Albumin; experiment: Binding affinity to bovine serum albumin assessed decrease in fluorescence at 1 to 2.5 uM at 60 nm wavelength by fluorescence spectrophotometric analysis; type: ADME; conditions: cattle, isolated protein; procedure, shortened: as §4
[10] = Antioxidant activity assessed as nitric oxide scavenging activity after 150 mins by Greiss method; type: functional
[11] = tested on: DNA; experiment: Displacement of ethidium bromide from calf thymus DNA assessed as […] at 1 to 50 uM by fluorescence spectrophotometric analysis relative to control; type: nucleic-acid assay; conditions: Bos taurus; procedure, shortened: as §1
[12] = Inhibition of alpha glucosidase (unknown origin) assessed as p-nitrophenyl alpha-D-glucopyranoside conversion to p-nitrophenol after 30 mins by spectrophotometric analysis; set-up: species or system Homo sapiens
[13] = molecular target: T1, Albumin; experiment: Binding affinity to bovine serum albumin assessed as change in hypochromicity at 1 to 2.5 uM by spectrophotometric analysis relative to control; type: ADME; conditions: cattle, isolated protein
[14] = tested on: DNA; experiment: Displacement of ethidium bromide from calf thymus DNA assessed as decrease in fluorescence intensity by Stern-Volmer plot analysis; type: nucleic-acid assay; conditions: Bos taurus; procedure, shortened: as §1
[15] = molecular target: T1, Albumin; experiment: Binding affinity to bovine serum albumin assessed blue shift at 3 uM by UV-vis spectrophotometric analysis; type: ADME; conditions: cattle, isolated protein
[16] = tested on: HeLa; experiment: Cytotoxicity against human HeLa cells incubated for 24 hrs followed by compound washout measured after 48 hrs by MTT assay; type: functional, cell-based
[17] = tested on: AGS; experiment: Cytotoxicity against human AGS cells incubated for 24 hrs followed by compound washout measured after 48 hrs by MTT assay; type: functional, cell-based
[18] = tested on: HCT-116; experiment: Cytotoxicity against human HCT116 cells incubated for 24 hrs followed by compound washout measured after 48 hrs by MTT assay; type: functional, cell-based

T1 sequence (P02769 whole entry): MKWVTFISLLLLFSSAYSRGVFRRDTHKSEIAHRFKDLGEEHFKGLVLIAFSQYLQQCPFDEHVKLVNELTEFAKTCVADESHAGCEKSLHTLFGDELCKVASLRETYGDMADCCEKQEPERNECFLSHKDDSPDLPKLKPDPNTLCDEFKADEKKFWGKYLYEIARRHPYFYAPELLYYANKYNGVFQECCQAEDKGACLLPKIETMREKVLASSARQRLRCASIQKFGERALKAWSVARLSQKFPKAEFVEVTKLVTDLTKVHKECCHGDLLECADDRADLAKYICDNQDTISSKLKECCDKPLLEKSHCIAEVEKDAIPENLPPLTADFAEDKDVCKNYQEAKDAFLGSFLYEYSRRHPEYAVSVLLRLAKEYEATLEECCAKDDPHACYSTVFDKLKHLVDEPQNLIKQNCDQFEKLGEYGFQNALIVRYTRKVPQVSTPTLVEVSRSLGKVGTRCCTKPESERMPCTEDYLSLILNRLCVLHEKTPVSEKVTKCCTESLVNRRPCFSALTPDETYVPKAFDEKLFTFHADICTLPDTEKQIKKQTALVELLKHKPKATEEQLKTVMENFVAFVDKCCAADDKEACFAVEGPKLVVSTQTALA

Structure (SMILES)	Kapp [1] [×10⁵ /M]	Kb [2] [×10⁴ /M]	Kb [3] [×10⁵ /M]	IC50 [4] [µM]	Kq [5] [×10⁵ /M]	Activity [6]	IC50 [7] [µM]	Activity [8] [%]	Activity [9]	IC50 [10] [µM]	Activity [11] [%]	IC50 [12] [µM]	Activity [13] [%]	Kq [14] [×10⁵ /M]	Activity [15]	IC50 [16] [µM]	IC50 [17] [µM]	IC50 [18] [µM]
COc1ccc2c([nH]c3c4c(c(C)cc32)OC(C)(C/C=C(\C)CCC=C(C)C)C=C4)c1-c1ccc2[nH]c3c4c(c(C)cc3c2c1O)OC(C)(C/C=C(\C)CCC=C(C)C)C=C4 (stereo not given)	0.5	0.72	2.2	31.1	2.2	Active	8.8	55	Active	7.2	22	41.2	36	0.1	Active	–	–	–
COc1cc2c(cc1-c1c(OC)ccc3c1[nH]c1c4c(c(C)cc13)OC(C)(C/C=C(\C)CCC=C(C)C)C=C4)c1cc(C)c3c(c1n2C)C=CC(C)(C/C=C(\C)CCC=C(C)C)O3 (stereo not given)	0.13	0.09	2	41.8	2.21	Active	13.2	54	Active	8.6	28	69	36	0.3	Active	–	–	–
COc1ccc2c([nH]c3c4c(c(C)cc32)OC(C)(C/C=C(\C)CCC=C(C)C)C=C4)c1-c1c(O)ccc2[nH]c3c4c(c(C)cc3c12)OC(C)(C/C=C(\C)CCC=C(C)C)C=C4 (stereo not given)	1.6	1.02	4.3	31.9	3.52	Active	12.3	82	Active	6.5	44	45.4	47	0.32	Active	17.2	23.2	22.3
C[C@H]1O[C@H](O[C@H]2[C@H](O)[C@@H](O)[C@@H](O[C@H]3[C@H](O)[C@@H](O)C(O)O[C@@H]3CO)O[C@@H]2CO)[C@H](O)[C@@H](O)[C@@H]1N[C@H]1C=C(CO)[C@@H](O)[C@H](O)[C@H]1O (stereo not given in full) [ACARBOSE]	–	–	–	–	–	–	–	–	–	–	–	15.2	–	–	–	–	–	–

The next lines start with results.

Kapp [1] [×10⁵ /M]	Kb [2] [×10⁴ /M]	Kb [3] [×10⁵ /M]	IC50 [4] [µM]	Kq [5] [×10⁵ /M]	Activity [6]	IC50 [7] [µM]	Activity [8] [%]	Activity [9]	IC50 [10] [µM]	Activity [11] [%]	IC50 [12] [µM]	Activity [13] [%]	Kq [14] [×10⁵ /M]	Activity [15]	Structure (SMILES)	IC50 [16] [µM]	IC50 [17] [µM]	IC50 [18] [µM]
–	–	–	4.7	–	–	19.4	–	–	4.7	–	–	–	–	–	C[C@@H]1O[C@@H](OC[C@H]2O[C@@H](Oc3c(-c4ccc(O)c(O)c4)oc4cc(O)cc(O)c4c3=O)[C@H](O)[C@@H](O)[C@@H]2O)[C@H](O)[C@H](O)[C@H]1O [RUTIN]	–	–	–
–	–	–	4.5	–	–	11.5	–	–	8.6	–	–	–	–	–	Cc1cc(C(C)(C)C)c(O)c(C(C)(C)C)c1 [BUTYLATED HYDROXYTOLUENE]	–	–	–
